Measurements from ChEMBL document CHEMBL4152271, “Polypharmacological profile of 1,2-dihydro-2-oxo-pyridine-3-carboxamides in the endocannabinoid system” (Eur J Med Chem, 2018).
The source made the active and inactive calls. The calls are words filed in the database; no cut-off is given here.

Legend:
[1] = organism: Homo sapiens; experiment: Selectivity ratio of Ki for human CB1 receptor to Ki for human CB2 receptor
In short: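 Membranes expressing hCB1 or hCB2 (stably transfected CHO) in 50 mM Tris-HCl, 2.5 mM EDTA, 5 mM MgCl₂, 0.5% fatty acid-free BSA, pH 7.4. Incubated with compound and 0.5 nM [³H]CP55,940 for 90 min at 30 °C. Nonspecific binding with 10 µM […]. GF/B filtration, radioactivity counted, Ki derived. Mean ± SD, at least 3 experiments in triplicate.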

[2] = target: T1, Cannabinoid receptor 1 (Homo sapiens, UniProt P21554); experiment: Agonist activity at CB1 receptor in human U251MG cells assessed as upregulation of MICA/B expression at 10 uM after 24 hrs by cytofluorimetric method; format: functional, cell-based
In short: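 U251MG glioma cells seeded at 2x10⁴ cells/cm², grown 24h, washed, then exposed to vehicle or compound in complete medium for 24 h. 2x10⁵ cells stained with PE anti-MICA/B or isotype control, 20 min at 4°C, fixed in 1% formaldehyde. Flow cytometry read-out as MFI, 3 independent experiments, mean ± SD, ANOVA with Bonferroni.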

[3] = target: T2, Cannabinoid receptor 2 (Homo sapiens, UniProt P34972); experiment: Displacement of [3H]-CP55940 from human CB2 receptor expressed in CHO cell membranes after 90 mins
In short: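 Membranes expressing hCB1 or hCB2 (stably transfected CHO) in 50 mM Tris-HCl, 2.5 mM EDTA, 5 mM MgCl₂, 0.5% fatty acid-free BSA, pH 7.4. Nonspecific binding with 10 µM […]. GF/B filtration, radioactivity counted, Ki derived. Mean ± SD, at least 3 experiments in triplicate.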

[4] = target: T1, Cannabinoid receptor 1; experiment: Agonist activity at human CB1 receptor expressed in CHO cell membranes after 90 mins by [35S]GTPgammaS binding assay; format: functional, cell-based
[5] = target: T3, Fatty-acid amide hydrolase 1 (Homo sapiens, UniProt O00519); experiment: Inhibition of FAAH in human U937 cells using AEA containing [ethanolamine-1-3H]AEA as substrate preincubated for 30 mins followed by substrate addition and measured after 15 mins by liquid scintillation spectroscopic method; format: cell-based
T3 sequence (O00519 whole entry): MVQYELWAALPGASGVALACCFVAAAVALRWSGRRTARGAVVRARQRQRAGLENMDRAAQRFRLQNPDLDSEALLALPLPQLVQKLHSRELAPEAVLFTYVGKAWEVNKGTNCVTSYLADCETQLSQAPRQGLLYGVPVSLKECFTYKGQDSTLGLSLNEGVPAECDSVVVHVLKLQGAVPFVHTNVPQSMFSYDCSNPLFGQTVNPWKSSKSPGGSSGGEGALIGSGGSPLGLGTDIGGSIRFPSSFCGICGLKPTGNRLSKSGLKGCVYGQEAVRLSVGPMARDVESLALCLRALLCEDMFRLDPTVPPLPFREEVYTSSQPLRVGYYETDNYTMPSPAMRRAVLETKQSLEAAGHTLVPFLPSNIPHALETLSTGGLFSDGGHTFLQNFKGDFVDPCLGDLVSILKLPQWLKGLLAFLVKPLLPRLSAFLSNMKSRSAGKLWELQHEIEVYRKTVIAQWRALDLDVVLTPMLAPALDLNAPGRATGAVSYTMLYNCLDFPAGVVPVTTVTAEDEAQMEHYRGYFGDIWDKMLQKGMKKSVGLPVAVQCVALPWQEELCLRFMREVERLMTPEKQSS
In short: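 U937 cell homogenate (100 µg) in 10 mM Tris-HCl, 1 mM EDTA, pH 8, 0.1% fatty acid-free BSA. Compound at 10 µM screening concentration, 30 min at 37 °C. FAAH: 100 nM AEA with 1 nM [³H]AEA tracer. MAGL: 1 µM 2-OG with 1 nM tritiated tracer. Both 15 min at 37 °C, stopped with CHCl₃:MeOH (1:1), aqueous phase counted.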

[6] = tested on: U-937; experiment: Inhibition of [ethanolamine-1-3H]AEA/unlabeled AEA uptake in human U937 cells preincubated for 15 mins followed by [ethanolamine-1-3H]AEA/unlabeled AEA addition and measured after 15 mins by scintillation counting method; format: functional, cell-based
In short: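 Intact U937 cells (0.5x10⁶ per sample) in RPMI, preincubated with compound for 15 min at 37 °C. Then 1 nM [ethanolamine-1-³H]AEA plus unlabeled AEA (final 100 nM) added for 15 min. Stopped by rapid filtration and ice-cold PBS/1% BSA washes, radioactivity counted. At least three experiments in triplicate, mean ± SD.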

[7] = target: T1, Cannabinoid receptor 1; experiment: Displacement of [3H]-CP55940 from human CB1 receptor expressed in CHO cell membranes after 90 mins
[8] = tested on: U-251; experiment: Cytotoxicity against human U251MG cells assessed as decrease in cell viability at 0.6 to 40 uM after 48 hrs by MTT assay; format: functional, cell-based
In short: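 U251MG (EMEM, 10% FBS) or U937 (RPMI 1640, 10% FBS) cells plated at 4x10³/well for 24h, then exposed to compounds (0–40 µM) for 48 h at 37°C. MTT reduction, formazan read at 595 nm. Viability as % of untreated control. Five independent experiments in triplicate, mean ± SD, ANOVA with Bonferroni.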

[9] = target: T2, Cannabinoid receptor 2; experiment: Agonist activity at human CB2 receptor expressed in CHO cell membranes after 90 mins by [35S]GTPgammaS binding assay relative to control; format: functional
In short: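 Membranes (5 µg) of hCB2-expressing cells in 50 mM Tris-HCl, 3 mM MgCl₂, 0.2 mM EDTA, 100 mM NaCl, 0.5% fatty acid-free BSA, pH 7.4, with 10 µM GDP and 0.1 nM [³⁵S]GTPγS. Kept on ice, started by vehicle or compound, 90 min at 30 °C. Nonspecific binding with 10 µM GTPγS. Filtered on GF/B, radioactivity counted. At least three experiments in triplicate, mean ± SD.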

[10] = target: T4, Monoacylglycerol lipase ABHD6 (Homo sapiens, UniProt Q9BV23); experiment: Inhibition of human ABHD6 expressed in HEK293 cells using 2-OG as substrate preincubated for 30 mins followed by substrate addition and measured after 5 mins by liquid scintillation spectroscopic method; format: cell-based
T4 sequence (Q9BV23 whole entry): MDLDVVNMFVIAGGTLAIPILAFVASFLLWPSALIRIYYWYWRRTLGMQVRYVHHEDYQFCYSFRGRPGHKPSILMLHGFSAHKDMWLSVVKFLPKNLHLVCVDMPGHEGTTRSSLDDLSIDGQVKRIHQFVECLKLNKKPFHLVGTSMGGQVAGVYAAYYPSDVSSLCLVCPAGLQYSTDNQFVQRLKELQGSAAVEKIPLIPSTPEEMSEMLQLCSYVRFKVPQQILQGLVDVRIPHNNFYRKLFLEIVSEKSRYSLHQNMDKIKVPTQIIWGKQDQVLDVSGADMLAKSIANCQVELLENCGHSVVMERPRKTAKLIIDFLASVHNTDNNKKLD
In short: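 Homogenate (40 µg) of HEK293 cells stably transfected with hABHD6 or hABHD12, compound preincubated 30 min at 37 °C in […], 0.1% BSA, pH 7.6. DMSO vehicle; WWL70 10 µM or THL 20 µM as positive controls. 10 µM 2-OG added for 5 min at 37 °C, stopped with CHCl₃:MeOH. Aqueous phase counted; no-enzyme blanks and non-transfected HEK293 hydrolysis subtracted.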

T2 sequence (P34972 whole entry): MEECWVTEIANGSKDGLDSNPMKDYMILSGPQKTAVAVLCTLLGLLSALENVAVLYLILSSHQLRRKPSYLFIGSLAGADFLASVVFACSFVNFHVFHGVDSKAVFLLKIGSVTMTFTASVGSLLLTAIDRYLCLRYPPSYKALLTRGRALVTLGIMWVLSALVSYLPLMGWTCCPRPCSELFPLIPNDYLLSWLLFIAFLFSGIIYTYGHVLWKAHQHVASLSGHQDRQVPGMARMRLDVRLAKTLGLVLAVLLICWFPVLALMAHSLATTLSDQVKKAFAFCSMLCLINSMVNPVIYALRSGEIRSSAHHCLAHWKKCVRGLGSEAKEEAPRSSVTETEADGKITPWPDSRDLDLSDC
T1 sequence (P21554 whole entry): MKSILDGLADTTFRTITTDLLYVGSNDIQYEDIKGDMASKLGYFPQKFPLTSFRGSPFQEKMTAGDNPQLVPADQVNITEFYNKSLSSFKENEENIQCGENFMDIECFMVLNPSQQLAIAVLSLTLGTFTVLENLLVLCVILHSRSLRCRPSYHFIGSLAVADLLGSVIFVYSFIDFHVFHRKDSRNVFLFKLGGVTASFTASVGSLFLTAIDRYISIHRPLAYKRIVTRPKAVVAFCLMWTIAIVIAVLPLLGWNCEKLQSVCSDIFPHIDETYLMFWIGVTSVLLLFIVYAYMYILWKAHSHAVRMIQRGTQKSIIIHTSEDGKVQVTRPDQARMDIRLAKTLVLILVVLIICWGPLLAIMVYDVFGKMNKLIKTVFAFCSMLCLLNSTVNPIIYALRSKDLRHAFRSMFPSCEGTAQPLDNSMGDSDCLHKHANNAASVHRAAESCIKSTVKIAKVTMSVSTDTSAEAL

| SMILES | Ratio Ki [1] | Activity [2] | Ki [3] [nM] | EC50 [4] [nM] | IC50 [5] [nM] | IC50 [6] [nM] | Ki [7] [nM] | Activity [8] | Emax [9] [%] | IC50 [10] [µM] |
| --- | --- | --- | --- | --- | --- | --- | --- | --- | --- | --- |
| COc1ccc(-c2cn(Cc3ccc(F)cc3)c(=O)c(C(=O)NC3CCCCCC3)c2C)cc1 | 2 to 54 | Active | 7.9 | 96 | 1300 | 280 | 30.7 | inactive | 99 | > 10 |
| Cc1c(Br)cn(Cc2ccc(F)cc2)c(=O)c1C(=O)NC1CCCCCC1 | 0.65 | Active | 3.5 | 1.4 | 2300 | 930 | 2.3 | inactive | 134 | > 10 |
| Cc1c(Br)cnc(OCc2ccc(F)cc2)c1C(=O)NC1CCCCCC1 | 0.18 | Active | 606 | 182 | > 10000 | 620 | 113 | inactive | 125 | 0.53 |
